# Experimental data taken from ChEMBL document CHEMBL4673255, “Acylated 1H-1,2,4-Triazol-5-amines Targeting Human Coagulation Factor XIIa and Thrombin: Conventional and Microscale Synthesis, Anticoagulant Properties, and Mechanism of Action” (J Med Chem, 2020).
# Activity calls are given as the source filed them. The calls are words filed in the database; no cut-off is given here.
# Experiments:
# Coagulation factor XII = molecular target: T1, Coagulation factor XII (Homo sapiens, UniProt P00748); assay: Inhibition of human coagulation factor XIIA using Boc-Gln-Gly-Arg-AMC as fluorogenic substrate measured at 1 min interval for 1 hr by fluorometric assay
# T1 sequence (P00748 whole entry): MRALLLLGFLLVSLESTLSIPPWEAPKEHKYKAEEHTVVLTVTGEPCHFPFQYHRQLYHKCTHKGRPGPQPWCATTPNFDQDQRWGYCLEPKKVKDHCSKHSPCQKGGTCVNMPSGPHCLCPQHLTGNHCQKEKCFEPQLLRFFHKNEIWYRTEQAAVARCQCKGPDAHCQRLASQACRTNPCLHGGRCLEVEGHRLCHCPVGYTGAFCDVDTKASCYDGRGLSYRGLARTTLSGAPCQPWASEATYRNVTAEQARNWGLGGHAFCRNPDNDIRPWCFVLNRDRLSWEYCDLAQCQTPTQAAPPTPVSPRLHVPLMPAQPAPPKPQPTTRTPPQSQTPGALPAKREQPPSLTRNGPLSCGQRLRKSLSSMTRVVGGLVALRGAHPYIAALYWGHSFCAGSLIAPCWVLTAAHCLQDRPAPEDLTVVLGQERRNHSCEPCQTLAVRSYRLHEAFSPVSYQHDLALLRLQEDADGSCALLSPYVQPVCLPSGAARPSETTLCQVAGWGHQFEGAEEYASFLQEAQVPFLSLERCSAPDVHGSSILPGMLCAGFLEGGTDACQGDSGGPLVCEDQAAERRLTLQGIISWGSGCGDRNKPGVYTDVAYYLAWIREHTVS
# [1] = Inhibition of porcine trypsin using Z-Gly-Gly-Arg-AMC as fluorogenic substrate measured at 1 min interval for 1 hr by fluorometric assay; set-up: species or system Sus scrofa
# Prothrombin [2] = molecular target: T2, Prothrombin (Homo sapiens, UniProt P00734); assay: Inhibition of human coagulation factor alpha-thrombin at 33 uM using Boc-Val-Pro-Arg-AMC as fluorogenic substrate measured at 1 min interval for 1 hr by fluorometric assay relative to control
# [3] = molecular target: T3, Coagulation factor XII (Homo sapiens) (UniProt P00748); assay: […] inhibition of human coagulation factor XIIA using Boc-Gln-Gly-Arg-AMC as fluorogenic substrate measured every 87 sec for 180 mins by time-dependent fluorescence assay
# T3 sequence (whole entry): T1 sequence (P00748 whole entry)
# Summary of the method: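 Fluorescence (ex 355/em 460 nm) was read at once, every 87 s, for up to 180 min. IC50 was computed at each time point and plotted against time.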
# Blood [4] = assay: Anticoagulant activity in human blood assessed as increase in activated partial thromboplastin time at 300 uM incubated for 1 min by aPTT reagent based assay relative to control; format: functional
# Summary of the method: (§1)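 Compounds were tested at 300 µM, and the increase was expressed relative to DMSO. The doubling concentration (EC2×) is the concentration prolonging aPTT twofold. At least triplicate, mean ± SD.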
# Blood [5] = assay: Effect on blood coagulation in human blood assessed as increase in prothrombin time at 300 uM incubated for 3 mins followed by CaCl2 addition by PT reagent based assay relative to control; format: ADME, tissue-based; settings: 0.05 h
# Summary of the method: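 Clotting was started with PT reagent already containing CaCl2, prewarmed to 37 °C, and clotting time was recorded. Increase is given relative to DMSO; at least triplicate, mean ± SD.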
# [6] = molecular target: T3, Coagulation factor XII (Homo sapiens); assay: Inhibition of human coagulation factor XIIA in presence of Boc-Gln-Gly-Arg-AMC as fluorogenic substrate at 1 uM measured at 1 min interval for 1 hr by fluorometric assay relative to control
# Summary of the method: (§2)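 Screening of crude microscale amide-coupling products. Conversion was measured by 1H NMR and product content normalised to 76 µmol/L in DMSO, then tested at 1 µM and 100 nM in the fluorogenic FXIIa or thrombin assay. A 0-conversion reaction served as blank. Percent inhibition is from triplicates.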
# [7] = molecular target: T4, Urokinase-type plasminogen activator (Homo sapiens, UniProt P00749); assay: Inhibition of human uPA using Tos-Gly-Pro-Arg-AMC as fluorogenic substrate measured at 1 min interval for 1 hr by fluorometric assay
# [8] = molecular target: T5, Fatty-acid amide hydrolase 1 (Rattus norvegicus, UniProt P97612); assay: Inhibition of FAAH in rat brain membrane using N-(2-hydroxyethyl)-4-pyren-1-ylbutanamide as substrate measured after 60 mins by reverse-phase HPLC-based fluorescence assay; format: cell membranes
# T5 sequence (P97612 whole entry): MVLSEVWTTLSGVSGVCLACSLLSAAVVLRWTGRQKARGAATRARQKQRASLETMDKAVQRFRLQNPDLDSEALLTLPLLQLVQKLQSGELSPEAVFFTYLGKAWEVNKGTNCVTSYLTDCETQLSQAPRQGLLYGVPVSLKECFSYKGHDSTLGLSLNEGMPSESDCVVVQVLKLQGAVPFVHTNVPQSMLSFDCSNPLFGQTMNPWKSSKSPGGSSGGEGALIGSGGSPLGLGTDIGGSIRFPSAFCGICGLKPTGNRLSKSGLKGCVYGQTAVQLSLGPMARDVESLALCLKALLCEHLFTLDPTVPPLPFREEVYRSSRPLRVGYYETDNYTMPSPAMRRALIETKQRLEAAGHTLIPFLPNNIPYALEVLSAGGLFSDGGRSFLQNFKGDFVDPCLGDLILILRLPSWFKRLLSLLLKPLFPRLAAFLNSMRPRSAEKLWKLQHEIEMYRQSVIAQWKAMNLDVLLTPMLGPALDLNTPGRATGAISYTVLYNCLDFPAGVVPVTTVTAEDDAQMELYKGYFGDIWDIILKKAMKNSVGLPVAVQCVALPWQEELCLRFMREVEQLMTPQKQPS
# Plasminogen = Plasminogen (Homo sapiens, UniProt P00747); assay: Inhibition of human plasmin using Mes-dArg-Phe-Arg-AMC as fluorogenic substrate measured at 1 min interval for 1 hr by fluorometric assay
# Plasma kallikrein = Plasma kallikrein (Homo sapiens, UniProt P03952); assay: Inhibition of human kallikrein using Mes-dArg-Pro-Arg-AMC as fluorogenic substrate measured at 1 min interval for 1 hr by fluorometric assay
# Coagulation factor XI = Coagulation factor XI (Homo sapiens, UniProt P03951); assay: Inhibition of human coagulation factor XIA using Mes-dArg-Pro-Arg-AMC as fluorogenic substrate measured at 1 min interval for 1 hr by fluorometric assay
# Monoglyceride lipase = molecular target: T6, Monoglyceride lipase (Homo sapiens, UniProt Q99685); assay: Inhibition of human recombinant MAGL using 1,3-dihydroxypropan-2-yl 4-pyren-1-ylbutanoate as substrate measured after 45 mins by reverse-phase HPLC-based fluorescence assay
# T6 sequence (Q99685 whole entry): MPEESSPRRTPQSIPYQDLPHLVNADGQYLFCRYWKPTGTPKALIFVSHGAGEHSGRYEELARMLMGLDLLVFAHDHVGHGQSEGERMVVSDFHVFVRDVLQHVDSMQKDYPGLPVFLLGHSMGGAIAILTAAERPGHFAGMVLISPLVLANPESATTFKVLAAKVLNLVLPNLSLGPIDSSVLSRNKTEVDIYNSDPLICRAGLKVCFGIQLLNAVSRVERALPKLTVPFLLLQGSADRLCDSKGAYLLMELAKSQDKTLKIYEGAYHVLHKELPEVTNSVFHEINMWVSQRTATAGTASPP
# Blood [9] = assay: Anticoagulant activity in human blood assessed as activated partial thromboplastin time at 300 uM incubated for 1 min by aPTT reagent based assay (reference value: 44 sec); format: functional; summary of the method: as §1
# Prothrombin [10] = molecular target: T2, Prothrombin; assay: Inhibition of human coagulation factor alpha-thrombin using Boc-Val-Pro-Arg-AMC as fluorogenic substrate measured at 1 min interval for 1 hr by fluorometric assay
# Coagulation factor X [11] = molecular target: T7, Coagulation factor X (Homo sapiens, UniProt P00742); assay: Inhibition of human coagulation factor Xa using Boc-Ile-Glu-Gly-Arg-AMC as fluorogenic substrate measured at 1 min interval for 1 hr by fluorometric assay
# Plasma [12] = assay: (§3) Anticoagulant activity in human platelet-rich plasma assessed as reduction in TF-induced thrombin generation by measuring endogenous thrombin potential at 1 uM preincubated for 15 mins followed by TF addition by Z-Gly-Gly-Arg-AMC substrate based calibrated automated thrombography (reference value: 1203 +/- 44 AU.min/L); format: functional; settings: 0.25 h
# Summary of the method: (§4)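 Tissue-factor-triggered homogeneous thrombin generation followed by fluorogenic substrate cleavage. Read-outs: clotting time (T1/2), peak amplitude (Amax, AU/L), time to peak (Tmax) and ETP (AU·min/L). DMSO and buffer served as controls. n = 3, mean ± SD.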
# Plasma [13] = assay: as §3, with “Tmax of clotting time” for “endogenous thrombin potential”, “8.1” for “1203”, “0.6 min)” for “44 AU.min/L)”; format: functional, cell-free; summary of the method: as §4
# Coagulation factor X [14] = molecular target: T7, Coagulation factor X; assay: Inhibition of human coagulation factor Xa using Boc-Ile-Glu-Gly-Arg-AMC as fluorogenic substrate at 1 uM measured at 1 min interval for 1 hr by fluorometric assay relative to control
# Plasma [15] = assay: as §3, with “amplitude of” for “endogenous”, “peak” for “potential”, “63” for “1203”, “3.7 AU/L)” for “44 AU.min/L)”; format: functional; settings: 0.25 h; summary of the method: as §4
# Plasma [16] = assay: Anticoagulant activity in human platelet-rich plasma assessed as reduction in TF-induced thrombin generation by measuring half life of clotting time at 1 uM preincubated for 15 mins followed by TF addition by Z-Gly-Gly-Arg-AMC substrate based calibrated automated thrombography (Rvb= 3 +/- 0.5 min); format: functional, cell-free; summary of the method: as §4
# [17] = molecular target: T3, Coagulation factor XII (Homo sapiens); assay: Inhibition of human coagulation factor XIIA using Boc-Gln-Gly-Arg-AMC as fluorogenic substrate at 100 nM measured at 1 min interval for 1 hr by fluorometric assay relative to control; summary of the method: as §2
# [18] = molecular target: T4, Urokinase-type plasminogen activator; assay: Inhibition of human uPA using Tos-Gly-Pro-Arg-AMC as fluorogenic substrate at 5 uM measured at 1 min interval for 1 hr by fluorometric assay relative to control
# Homo sapiens = species on record: Homo sapiens; assay: Selectivity index, ratio of IC50 for inhibition of human coagulation factor alpha-thrombin using Boc-Val-Pro-Arg-AMC as fluorogenic substrate to IC50 for inhibition of human coagulation factor XIIA using Boc-Gln-Gly-Arg-AMC as fluorogenic substrate incubated for 1 hr by fluorometric assay
# Prothrombin [19] = molecular target: T2, Prothrombin; assay: Inhibition of human coagulation factor thrombin using Boc-Val-Pro-Arg-AMC as fluorogenic substrate at 100 nM measured at 1 min interval for 1 hr by fluorometric assay relative to control; summary of the method: as §2
# HepG2 = assay: Cytotoxicity against human HepG2 cells assessed as reduction in cell viability at 100 uM incubated for 48 hrs by alamar blue assay relative to control; format: cell-based; settings: hepg2, 48 h
# [20] = molecular target: T3, Coagulation factor XII (Homo sapiens); assay: Binding affinity to human plasma coagulation factor XIIA assessed as compound-adduct formation by measuring change in molecular mass at molar ratio of 1:20 measured after 4 mins by SEC/ESI-TOF mass spectra analysis; format: cell-free
# Summary of the method: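 β-FXIIa incubated with inhibitor at a 1:20 molar ratio, then size-exclusion chromatography coupled to ESI-MS to measure the mass of enzyme–inhibitor complexes. Further runs checked complex stability to probe reversibility.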
# Plasma [21] = assay: Antiplatelet activity in […] assessed as inhibition of MDA-MB-231-induced platelet aggregation at 0.1 to 10 uM by light transmission aggregometry; format: functional; settings: Homo sapiens, dose 0.1-10 µM
# CCF-STTG1 = assay: Cytotoxicity against human CCF-STTG1 cells assessed as reduction in cell viability at 100 uM incubated for 48 hrs by alamar blue assay relative to control; format: cell-based; settings: ccf-sttg1, 48 h
# Prothrombin [22] = molecular target: T2, Prothrombin; assay: Inhibition of human coagulation factor alpha-thrombin using Boc-Val-Pro-Arg-AMC as fluorogenic substrate at 2 uM measured at 1 min interval for 1 hr by fluorometric assay relative to control
# T7 sequence (P00742 41-179 limits assumed): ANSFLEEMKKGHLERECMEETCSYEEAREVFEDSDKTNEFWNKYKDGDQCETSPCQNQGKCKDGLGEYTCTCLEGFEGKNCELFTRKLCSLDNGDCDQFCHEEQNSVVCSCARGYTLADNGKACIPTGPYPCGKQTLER
# T7 sequence (P00742 235-488 limits assumed): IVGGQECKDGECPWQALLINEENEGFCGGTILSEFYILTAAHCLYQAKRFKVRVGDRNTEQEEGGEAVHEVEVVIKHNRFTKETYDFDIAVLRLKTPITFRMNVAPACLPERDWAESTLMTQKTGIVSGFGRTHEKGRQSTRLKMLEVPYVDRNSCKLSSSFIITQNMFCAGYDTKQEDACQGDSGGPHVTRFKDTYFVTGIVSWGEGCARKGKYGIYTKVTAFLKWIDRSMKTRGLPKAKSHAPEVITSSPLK
# Sequence of Plasma kallikrein (P03952 20-390 limits assumed): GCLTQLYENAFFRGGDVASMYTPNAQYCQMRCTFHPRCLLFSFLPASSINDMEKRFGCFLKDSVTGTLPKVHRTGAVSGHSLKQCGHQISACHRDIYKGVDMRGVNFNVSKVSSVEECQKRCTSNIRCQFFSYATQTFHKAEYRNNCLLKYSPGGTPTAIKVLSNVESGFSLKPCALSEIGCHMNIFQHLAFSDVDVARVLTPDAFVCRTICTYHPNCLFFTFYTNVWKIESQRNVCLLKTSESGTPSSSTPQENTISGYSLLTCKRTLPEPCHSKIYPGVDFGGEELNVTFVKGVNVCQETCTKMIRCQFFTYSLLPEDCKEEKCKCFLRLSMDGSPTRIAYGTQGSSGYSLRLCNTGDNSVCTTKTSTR
# Sequence of Plasma kallikrein (P03952 391-638 limits assumed): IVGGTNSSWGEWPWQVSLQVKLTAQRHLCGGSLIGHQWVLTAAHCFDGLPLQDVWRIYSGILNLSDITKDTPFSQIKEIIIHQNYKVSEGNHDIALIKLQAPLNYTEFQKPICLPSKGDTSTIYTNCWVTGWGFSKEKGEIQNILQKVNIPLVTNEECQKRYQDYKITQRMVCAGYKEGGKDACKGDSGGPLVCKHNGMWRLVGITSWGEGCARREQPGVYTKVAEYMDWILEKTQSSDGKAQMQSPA
# Sequence of Plasminogen (P00747 97-580 limits assumed): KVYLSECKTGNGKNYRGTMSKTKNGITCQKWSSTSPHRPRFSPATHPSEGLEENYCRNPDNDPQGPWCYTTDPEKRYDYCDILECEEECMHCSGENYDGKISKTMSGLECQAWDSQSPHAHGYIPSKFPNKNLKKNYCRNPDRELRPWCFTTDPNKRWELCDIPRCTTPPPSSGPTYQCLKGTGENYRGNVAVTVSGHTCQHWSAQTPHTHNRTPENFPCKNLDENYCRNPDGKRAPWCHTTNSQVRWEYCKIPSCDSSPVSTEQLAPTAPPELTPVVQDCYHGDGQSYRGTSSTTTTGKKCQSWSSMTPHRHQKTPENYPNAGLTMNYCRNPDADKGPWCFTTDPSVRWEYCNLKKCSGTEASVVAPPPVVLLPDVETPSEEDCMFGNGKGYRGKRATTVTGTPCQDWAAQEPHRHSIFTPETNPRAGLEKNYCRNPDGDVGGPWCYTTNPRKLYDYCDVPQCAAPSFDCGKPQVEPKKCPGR
# Sequence of Plasminogen (P00747 581-810 limits assumed): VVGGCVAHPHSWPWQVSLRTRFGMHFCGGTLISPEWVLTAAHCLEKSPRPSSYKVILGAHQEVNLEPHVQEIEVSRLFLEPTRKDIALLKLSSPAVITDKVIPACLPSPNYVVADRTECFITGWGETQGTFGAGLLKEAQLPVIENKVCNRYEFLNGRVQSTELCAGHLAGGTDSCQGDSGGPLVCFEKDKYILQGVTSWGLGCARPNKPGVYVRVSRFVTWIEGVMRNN
# Sequence of Coagulation factor XI (P03951 19-387 limits assumed): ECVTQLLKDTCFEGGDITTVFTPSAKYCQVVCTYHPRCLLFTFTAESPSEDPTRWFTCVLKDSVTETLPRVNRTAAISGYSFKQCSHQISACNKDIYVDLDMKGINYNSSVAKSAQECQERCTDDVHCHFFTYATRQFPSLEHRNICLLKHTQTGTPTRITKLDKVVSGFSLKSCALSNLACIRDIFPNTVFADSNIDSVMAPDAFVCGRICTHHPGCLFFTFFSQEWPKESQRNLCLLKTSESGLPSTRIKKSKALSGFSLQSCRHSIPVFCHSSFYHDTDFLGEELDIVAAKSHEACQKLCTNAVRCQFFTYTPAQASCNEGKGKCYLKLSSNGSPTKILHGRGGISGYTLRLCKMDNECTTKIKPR
# Sequence of Coagulation factor XI (P03951 388-625 limits assumed): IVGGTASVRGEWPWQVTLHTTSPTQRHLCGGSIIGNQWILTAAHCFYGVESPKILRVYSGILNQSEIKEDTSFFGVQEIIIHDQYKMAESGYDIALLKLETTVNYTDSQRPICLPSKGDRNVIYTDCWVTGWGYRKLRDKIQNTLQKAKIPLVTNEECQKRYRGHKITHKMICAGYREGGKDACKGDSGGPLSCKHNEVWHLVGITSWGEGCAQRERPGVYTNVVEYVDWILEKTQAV
smiles,measurement,setting,value
O=C(NC[C@H]1CN(c2ccc(N3CCOCC3=O)cc2)C(=O)O1)c1ccc(Cl)s1 [RIVAROXABAN],IC50,Coagulation factor XII,> 33 µM
same,IC50,[1],> 5 µM
same,inhibition,Prothrombin [2],55%
same,inhibition,[3],inactive
same,Activity,Blood [4],335%
same,Activity,Blood [5],1302%
same,inhibition,[6],-3%
Nc1nc(-c2ccccn2)nn1C(=O)c1ccccc1,IC50,Coagulation factor XII,0.132 µM
same,IC50,[1],> 5 µM
same,IC50,[7],7.93 µM
same,IC50,[8],> 5 µM
same,IC50,Plasminogen,> 5 µM
same,IC50,Plasma kallikrein,> 5 µM
same,IC50,Coagulation factor XI,> 5 µM
same,IC50,Monoglyceride lipase,> 5 µM
same,APTT,Blood [9],108 s
same,Activity,Blood [4],143%
same,Activity,Blood [5],12%
same,inhibition,[6],81%
same,IC50,Prothrombin [10],0.235 µM
same,IC50,Coagulation factor X [11],> 5 µM
Cn1c(CNc2ccc(C(=N)N)cc2)nc2cc(C(=O)N(CCC(=O)O)c3ccccn3)ccc21 [DABIGATRAN],Activity,Plasma [12],678 AU.min/L
same,Tmax,Plasma [13],25.5 min
same,Ki,[1],0.05 µM
same,inhibition,[3],inactive
same,inhibition,Coagulation factor X [14],34%
same,Activity,Plasma [15],72.4 AU/L
same,Activity,Blood [4],252%
same,inhibition,[6],-1%
same,T1/2,Plasma [16],15.2 min
Nc1nc(-c2ccccn2)nn1C(=O)Cc1ccccc1I,inhibition,[17],47%
same,IC50,Coagulation factor XII,0.062 µM
same,inhibition,[18],41%
same,Ratio IC50,Homo sapiens,29
same,IC50,Plasminogen,> 5 µM
same,IC50,Plasma kallikrein,> 5 µM
same,IC50,Coagulation factor XI,> 5 µM
same,Activity,Blood [4],92%
same,Activity,Blood [5],6%
same,inhibition,[6],89%
same,IC50,Prothrombin [10],1.82 µM
same,inhibition,Prothrombin [19],2%
same,IC50,Coagulation factor X [11],> 5 µM
Nc1nc(-c2ccccn2)nn1C(=O)c1ccc(NC(=O)c2ccccc2)cc1,IC50,Coagulation factor XII,0.109 µM
same,IC50,[1],> 5 µM
same,Activity,HepG2,13%
same,Ratio IC50,Homo sapiens,> 18
same,Activity,[20],223 Da
same,inhibition,Plasma [21],inactive
same,Activity,CCF-STTG1,35%
same,Activity,Blood [4],35%
same,Activity,Blood [5],2%
same,inhibition,[6],89%
same,inhibition,Prothrombin [22],38%
same,IC50,Coagulation factor X [11],> 5 µM
